Values after ≈ are worked out from the molar mass of the structure shown.
Key:
[1] = biological target: T1, Cytochrome P450 1A2 (Homo sapiens, UniProt P05177); test: Inhibition of recombinant human CYP1A2 using 7-ethoxyresorufin as substrate after 50 mins in presence of NADP+ by EROD assay; type: ADME
T1 sequence (P05177 whole entry): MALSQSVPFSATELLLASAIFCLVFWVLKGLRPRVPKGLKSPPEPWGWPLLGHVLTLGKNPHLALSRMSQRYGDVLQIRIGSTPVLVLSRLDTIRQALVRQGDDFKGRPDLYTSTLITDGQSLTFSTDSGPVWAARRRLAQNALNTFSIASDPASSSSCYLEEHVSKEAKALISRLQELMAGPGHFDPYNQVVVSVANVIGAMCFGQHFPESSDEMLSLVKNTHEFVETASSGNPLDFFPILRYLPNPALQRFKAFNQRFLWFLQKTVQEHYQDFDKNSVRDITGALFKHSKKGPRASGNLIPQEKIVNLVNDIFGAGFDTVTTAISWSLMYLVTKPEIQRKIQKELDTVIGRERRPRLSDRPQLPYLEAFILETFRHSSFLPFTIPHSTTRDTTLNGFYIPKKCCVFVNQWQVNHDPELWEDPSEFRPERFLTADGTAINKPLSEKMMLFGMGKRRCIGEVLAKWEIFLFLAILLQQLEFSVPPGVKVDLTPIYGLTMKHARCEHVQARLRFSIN
Method in brief: (§1)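 Recombinant human CYP1 Supersomes co-expressing P450 reductase; 20 fmol CYP1B1, 10 fmol CYP1A1 or 60 fmol CYP1A2 per well. Incubated at 37 °C (1B1 35 min, 1A1 15 min, 1A2 50 min).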

[2] = Water solubility of compound by HPLC analysis; type: physicochemical
Method in brief: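 Compound stocks at 5 mg/mL in DCM/MeOH were diluted in MeOH to 125–2000 µg/mL (500–5000 µg/mL for the salt form) and run on C18 HPLC with detection at 360 nm for calibration. A 10 µL injection of supersaturated aqueous solution, diluted if needed, was then analysed. Solubility was calculated from the linear regression.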

[3] = biological target: T2, Cytochrome P450 1A1 (Homo sapiens, UniProt P04798); test: Inhibition of recombinant human CYP1A1 using 7-ethoxyresorufin as substrate after 15 mins in presence of NADP+ by EROD assay; type: ADME
T2 sequence (P04798 whole entry): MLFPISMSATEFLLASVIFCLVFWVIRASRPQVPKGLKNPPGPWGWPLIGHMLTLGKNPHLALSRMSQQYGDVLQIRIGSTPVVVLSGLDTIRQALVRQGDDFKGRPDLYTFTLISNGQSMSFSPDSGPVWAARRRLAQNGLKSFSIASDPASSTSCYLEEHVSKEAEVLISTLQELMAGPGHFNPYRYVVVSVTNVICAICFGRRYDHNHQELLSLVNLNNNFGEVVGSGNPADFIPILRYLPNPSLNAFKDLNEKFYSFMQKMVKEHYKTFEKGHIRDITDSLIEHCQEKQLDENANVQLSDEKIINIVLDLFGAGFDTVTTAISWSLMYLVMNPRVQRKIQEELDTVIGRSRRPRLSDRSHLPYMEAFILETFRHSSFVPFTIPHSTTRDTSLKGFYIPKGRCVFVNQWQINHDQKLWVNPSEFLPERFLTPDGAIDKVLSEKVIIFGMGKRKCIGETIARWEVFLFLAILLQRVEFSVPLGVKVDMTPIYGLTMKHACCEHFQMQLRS
Method in brief: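 Recombinant human CYP1 Supersomes co-expressing P450 reductase; 20 fmol CYP1B1, 10 fmol CYP1A1 or 60 fmol CYP1A2 per well. Incubated at 37 °C (1B1 35 min, 1A1 15 min, 1A2 50 min). Stopped with cold methanol; fluorescence read at 544/590 nm; triplicates.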

[4] = species on record: Homo sapiens; test: Selectivity index, ratio of IC50 for recombinant human CYP1A2 to IC50 for recombinant human CYP1B1
[5] = biological target: T3, Cytochrome P450 1B1 (Homo sapiens, UniProt Q16678); test: Inhibition of recombinant human CYP1B1 using 7-ethoxyresorufin as substrate after 35 mins in presence of NADP+ by EROD assay; method in brief: as §1
T3 sequence (Q16678 whole entry): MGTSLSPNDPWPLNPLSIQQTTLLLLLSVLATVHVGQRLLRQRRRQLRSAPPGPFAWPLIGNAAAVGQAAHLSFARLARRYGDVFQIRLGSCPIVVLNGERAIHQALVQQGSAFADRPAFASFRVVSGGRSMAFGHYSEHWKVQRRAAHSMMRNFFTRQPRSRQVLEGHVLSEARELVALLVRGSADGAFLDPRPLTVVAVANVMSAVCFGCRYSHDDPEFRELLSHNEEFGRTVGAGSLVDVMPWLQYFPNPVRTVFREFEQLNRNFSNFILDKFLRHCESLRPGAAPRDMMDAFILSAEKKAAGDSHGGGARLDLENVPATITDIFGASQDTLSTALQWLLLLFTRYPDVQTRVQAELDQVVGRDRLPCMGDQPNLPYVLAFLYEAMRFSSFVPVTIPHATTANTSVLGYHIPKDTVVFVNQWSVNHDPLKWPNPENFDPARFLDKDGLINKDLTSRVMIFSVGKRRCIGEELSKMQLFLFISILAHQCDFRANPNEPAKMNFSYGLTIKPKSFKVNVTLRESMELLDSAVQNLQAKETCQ

[6] = species on record: Homo sapiens; test: Selectivity index, ratio of IC50 for recombinant human CYP1A1 to IC50 for recombinant human CYP1B1
[7] = biological target: T3, Cytochrome P450 1B1; test: Potency index, ratio of IC50 of ANF to IC50 of compound for inhibition of human recombinant CYP1B1; details: read-out: Ratio IC50

| IC50 [1] [nM] | solubility [2] [µg/mL] | IC50 [3] [nM] | Ratio IC50 [4] | IC50 [5] [nM] | Ratio IC50 [6] | Compound | selectivity ratio [7] |
| --- | --- | --- | --- | --- | --- | --- | --- |
| 108 | 311 (≈ 822 µM) | 30.8 | 110 | 0.98 | 31.4 | COc1ccc(OC)c2c1c(OC)cc1c(=O)cc(-c3ccc(N)nc3)oc12 |  |
| > 1000 | < 5 | 16.8 | > 14300 | 0.07 | 240 | COc1ccc(OC)c2c1c(OC)cc1c(=O)cc(-c3ccc(F)cn3)oc12 | 84 |
|  | < 5 |  |  |  |  | O=c1cc(-c2ccccc2)oc2c1ccc1ccccc12 [ALPHA-NAPHTHOFLAVONE] |  |
| 161 |  | 6.9 | 124 | 1.3 | 5.3 | COc1ccc(OC)c2c1c(OC)cc1c(=O)cc(-c3cncc(C)c3)oc12 | 5 |
| 628 |  | 18.8 | 27.4 | 22.9 | 0.8 | COc1ccc(OC)c2c1c(OC)cc1c(=O)cc(-c3cncc(N)c3)oc12 |  |
| > 1000 |  | 9.9 | > 1190 | 0.84 | 11.8 | COc1ccc(OC)c2c1c(OC)cc1c(=O)cc(-c3cc(Cl)ccn3)oc12 |  |
| 141 |  | 17.7 | 144 | 0.98 | 18.1 | COc1ccc(OC)c2c1c(OC)cc1c(=O)cc(-c3cncc(F)c3)oc12 | 5 |
| > 1000 |  | 91.6 | > 909 | 1.1 | 83.3 | COc1ccc(OC)c2c1c(OC)cc1c(=O)cc(-c3ccnc(Cl)c3)oc12 |  |
| 108 |  | 5.4 | 179 | 0.6 | 9 | COc1ccc(OC)c2c1c(OC)cc1c(=O)cc(-c3ccccn3)oc12 |  |
| 742 |  | 8 | 674 | 1.1 | 7.3 | COc1ccc(OC)c2c1c(OC)cc1c(=O)cc(-c3cncc(Br)c3)oc12 | 5 |
| 40.4 |  | 4.4 | 8.4 | 4.8 | 0.9 | COc1ccc(OC)c2c1c(OC)cc1c(=O)cc(-c3cccs3)oc12 |  |
| > 1000 |  | 10.1 | > 1150 | 0.87 | 11.6 | COc1ccc(OC)c2c1c(OC)cc1c(=O)cc(-c3cc4ccccc4o3)oc12 |  |
